Results gathered from unrelated publications.
Lines come from different studies, so protocols differ.
FLT3 D835V/ITD: Receptor-type tyrosine-protein kinase FLT3 (FLT3, Homo sapiens, UniProt P36888, D835V/ITD)
FLT3 K663Q: Receptor-type tyrosine-protein kinase FLT3 (FLT3, Homo sapiens, UniProt P36888, K663Q)
FLT3 D835Y: Receptor-type tyrosine-protein kinase FLT3 (FLT3, Homo sapiens, UniProt P36888, D835Y)
FLT3 autoinhibited: Receptor-type tyrosine-protein kinase FLT3, autoinhibited (FLT3, Homo sapiens, UniProt P36888)
FLT3 N841I: Receptor-type tyrosine-protein kinase FLT3 (FLT3, Homo sapiens, UniProt P36888, N841I)
FLT3 R834Q: Receptor-type tyrosine-protein kinase FLT3 (FLT3, Homo sapiens, UniProt P36888, R834Q)
FLT3 D835V: Receptor-type tyrosine-protein kinase FLT3 (FLT3, Homo sapiens, UniProt P36888, D835V)
FLT3: Receptor-type tyrosine-protein kinase FLT3 (FLT3, Homo sapiens, UniProt P36888)
FLT3 D835H: Receptor-type tyrosine-protein kinase FLT3 (FLT3, Homo sapiens, UniProt P36888, D835H)

SMILES	target	assay	conditions	remaining binding
O=C(NC1CCC1)c1ccc2nc(-c3cccc(NS(=O)(=O)NCCN4CCCCC4)c3)cn2c1	FLT3 D835V/ITD	cell-free assay, competition with immobilised ligand	10 µM	37%
NS(=O)(=O)c1cc(NC(=O)C2(c3ccccc3Cl)CC2)ccc1Oc1cccc(Cl)c1	FLT3 K663Q	cell-free assay, competition with immobilised ligand	1 µM	100%
O=C(c1ccc(Nc2nccc(-c3cc4ccccc4s3)n2)cc1)N1CCC(N2CCCC2)CC1	FLT3 D835Y	binding, competition with immobilised ligand	1 µM	28%
O=C(Nc1cnc(Oc2ccc(F)cc2)nc1)N1CCc2ncccc2[C@@H]1c1ccc(F)cc1	FLT3 autoinhibited	cell-free assay, competition with immobilised ligand	1 µM	90%
CN1CCN(c2ccc(Nc3nccc(-c4ccccc4)n3)cc2C(F)(F)F)CC1	FLT3 D835Y	binding	10 µM	1.3%
CC1CCCN1c1nccc(-c2cnn3ncccc23)n1 (stereo not shown)	FLT3 D835Y	binding	1 µM	100%
C[C@@H](c1ccc(-n2cnc3c(N)ncnc32)cc1)N1CCc2nn(C)c(Cc3ccccc3)c2C1=O	FLT3 N841I	binding, competition with immobilised ligand	0.1 µM	97%
COc1ccnn2ncc(-c3ccnc(N(C)C)n3)c12	FLT3 R834Q	binding	1 µM	87%
CCN1CCN(Cc2ccc(C(=O)Nc3ccc(C)c(Oc4ccc5c(c4)CC(=O)N5)c3)cc2C(F)(F)F)CC1	FLT3 K663Q	binding, competition with immobilised ligand	1 µM	45%
COc1cnc(Nc2cccc(S(N)(=O)=O)c2)nc1N1CCN(c2ccccc2)CC1	FLT3 K663Q	binding, competition with immobilised ligand	1 µM	36%
Cc1cnc(Nc2ccc(C(=O)N3CCC(N4CCCC4)CC3)cc2)nc1-c1cc2ccccc2s1	FLT3 N841I	binding, competition with immobilised ligand	1 µM	0%
O=C1NC(c2ccccn2)Sc2ccccc21 (stereo not shown)	FLT3 K663Q	cell-free assay, competition with immobilised ligand	1 µM	82%
COc1cnc(Nc2cccc(S(N)(=O)=O)c2)nc1N1CCN(c2ccccc2)C(=O)C1	FLT3 N841I	binding, competition with immobilised ligand	1 µM	96%
O=C(c1ccc(Nc2ncc(Cl)c(-c3cc4ccccc4s3)n2)cc1)N1CCC(N2CCCC2)CC1	Receptor-type tyrosine-protein kinase FLT3 (FLT3, Homo sapiens, UniProt P36888, F691L/ITD)	binding, competition with immobilised ligand	1 µM	2.7%
c1cnn2ncc(-c3ccnc(N4CCC45COC5)n3)c2c1	FLT3 D835V	binding	1 µM	20%
C[C@@H]1CN(c2ccc3ncc(-c4ccc5[nH]nc(C6CC6)c5c4)n3n2)C[C@H](C)O1	FLT3	binding, competition with immobilised ligand	0.5 µM	3%
O=C(NCCCN1CCOCC1)c1ccc(Nc2ncc(Cl)c(-c3ccc(Cl)s3)n2)cc1	FLT3 D835Y	binding, competition with immobilised ligand	1 µM	1.8%
COc1ncc2cc3ccccc3nc2c1C#N	FLT3 D835Y	cell-free assay, competition with immobilised ligand	5 µM	92%
CN(c1nccc(-c2cnn3ncccc23)n1)C1CC1	FLT3 D835Y	binding	1 µM	85%

SMILES	target	assay	conditions	remaining binding
O=C(NCC1CCOCC1)c1n[nH]cc1NC(=O)c1c(F)cccc1F	FLT3 D835Y	binding, competition with immobilised ligand	1 µM	89%
C[C@@H]1CCN(c2nccc(-c3cnn4ncccc34)n2)C1	FLT3 R834Q	binding	1 µM	71%
O=C(Nc1c[nH]nc1C(=O)NC1CCNCC1)c1cc(F)cc(F)c1	FLT3	binding, competition with immobilised ligand	1 µM	100%
CNC(=O)[C@@H]1CC[C@@H](n2c(-c3ccc4cnccc4c3)nc3ccc(C(=O)NCc4cccc(C(N)=O)c4)cc32)C1	FLT3 K663Q	binding, competition with immobilised ligand	1 µM	99%
O=C(c1ccc(Nc2ncc(Cl)c(-c3ccc(Cl)s3)n2)cc1)N1CCC(N2CCCC2)CC1	FLT3	binding, competition with immobilised ligand	1 µM	10%
N[C@@H]1CCN(c2nccc(-c3cnn4ncccc34)n2)C1	FLT3 D835Y	binding	1 µM	97%
CN1CCN(c2ccc(Nc3nccc(-c4cccc([N+](=O)[O-])c4)n3)cc2C(F)(F)F)CC1	FLT3 D835H	binding	10 µM	1.1%
O=C(NCCCN1CCOCC1)c1ccc(Nc2nccc(-c3cc4ccccc4s3)n2)cc1	FLT3 D835V/ITD	binding, competition with immobilised ligand	1 µM	12%
Cc1noc([C@H]2C[C@@H](c3ccc(C(F)(F)F)cc3)CN(C(=O)N3CCS(=O)(=O)C3)C2)n1	FLT3 R834Q	cell-free assay, competition with immobilised ligand	1 µM	91%
C=CC(=O)N1CCC(C(=O)NCC(=O)N2CCN(c3nc(-c4cnc(N)nc4C(F)F)nc(N4CCOCC4)n3)CC2)CC1	FLT3 D835V	binding, competition with immobilised ligand	1 µM	61%
FC(F)(F)c1ccc2c(c1)nc(-c1cccnc1)n2C1CC1	FLT3	cell-free assay, competition with immobilised ligand	1 µM	93%
c1cncc(-c2cccc(Nc3nccc(NC4CCCCC4)n3)c2)c1	FLT3 R834Q	binding, competition with immobilised ligand	10 µM	5.5%
CN(C)c1ncnc(-c2ccc3nc(Nc4cc(CN5CCN(C(=O)CC(F)(F)F)CC5)ccn4)[nH]c3c2)c1Cl	FLT3 D835H	cell-free assay, competition with immobilised ligand	1 µM	42%
CN(C)c1nccc(-c2cnc3ncccn23)n1	FLT3 autoinhibited	binding	1 µM	72%
COc1ccc2cc(OCC3(C(=O)O)CN(C(=O)c4ccc(F)cc4)C3)ccc2c1	FLT3 R834Q	cell-free assay, competition with immobilised ligand	1 µM	100%
F[C@@H]1CCN(c2nccc(-c3cnn4ncccc34)n2)C1	FLT3 autoinhibited	binding	1 µM	100%
CO[C@@H](C)c1c(Nc2ccc([C@H](N(C)C(=O)C3CCS(=O)(=O)CC3)C(F)(F)F)cc2)cnc2cc(Cl)nn12	FLT3 D835Y	cell-free assay, competition with immobilised ligand	1 µM	59%
Nc1ncc2c(n1)-c1c([nH]c3ccc(C#CC4CC4)cc13)CCCC2	FLT3 D835V	binding, competition with immobilised ligand	1 µM	92%
